Laboratory results from ChEMBL document CHEMBL4342502, “Synthesis and Antichlamydial Activity of Molecules Based on Dysregulators of Cylindrical Proteases” (J Med Chem, 2020).
Active and inactive are the calls of the source. The rule behind the calls is not given here.

How the values were obtained:
[1] = (§1) Activation of recombinant mouse C-terminal 6xHis-tagged ClpP expressed in Escherichia coli assessed as induction of casein degradation at 0.1 to 1 uM using FITC-labelled casein as substrate pretreated with enzyme for 30 mins followed by substrate addition and measured every 3 mins for 3 hrs in absence of AAA+ chaperone by fluorescence based tecan-plate reader assay
Method in brief: (§2)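 Recombinant C-terminal His6-tagged ClpP, expressed in a clpAPX-null E. coli strain and purified (mammalian ClpP without mitochondrial signal, codon-optimized). ClpP at 1 or 0.1 μM (E. coli), 1 μM (human, mouse) or 6 μM (chlamydial ClpP1 and ClpP2) preincubated with compound or DMSO, 30 min, 32 °C, in HEPES pH 7.6/KCl/MgCl2/DTT/glycerol buffer. 20 μM FITC-casein then added. Fluorescence (ex 490/em 525 nm) read every 3 min for 3 h. At least three runs on at least two protein preparations.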

Chlamydia trachomatis [2] = assay: as §1, with “Chlamydia trachomatis Serovar LGV-L2” for “mouse”, “6xhis-tagged ClpP1/ClpP2 dimer” for “6xHis-tagged ClpP”; method in brief: as §2
Staphylococcus aureus [3] = assay: Antibacterial activity against Staphylococcus aureus JE2 assessed as bacterial growth inhibition at 32 ug/ml measured after 16 hrs by broth microdilution method; format: functional, organism-based
Method in brief: (§3)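 Broth microdilution in Mueller Hinton broth, triplicate. Direct colony suspension at 1.5 x 10^8 CFU/mL diluted to ~10^5 CFU/mL. Serial dilutions made from DMSO stocks at 1 mg/mL; vancomycin positive control, blank medium negative control. Incubated 16 h at optimum temperature. MIC is the lowest concentration without visible growth at 600 nm; mean of triplicate determinations.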

Staphylococcus aureus [4] = assay: Antibacterial activity against methicillin-resistant Staphylococcus aureus ATCC 43300 assessed as bacterial growth inhibition at 32 ug/ml measured after 16 hrs by broth microdilution method; format: functional, organism-based
Escherichia coli = assay: Antibacterial activity against Escherichia coli K12 assessed as bacterial growth inhibition at 32 ug/ml measured after 16 hrs by broth microdilution method; format: functional, organism-based; details: K-12; method in brief: as §3
Cryptococcus neoformans = assay: Antifungal activity against Cryptococcus neoformans var. grubii H99 ATCC […] as fungal growth inhibition at 32 ug/ml measured after 16 hrs by broth microdilution method; format: functional, organism-based; details: var. grubii H99 ATCC 208821
[5] = Intrinsic clearance in human liver microsomes at 1 ug/ml measured per mg protein up to 60 mins by LC-MS/MS analysis; format: ADME, Microsome; details: microsomes, 1 h
Method in brief: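 Human liver microsomes (1.0 mg/mL protein) in 100 mM phosphate pH 7.4 with 10 mM MgCl2 and 2 mM NADPH, preincubated 10 min at 37 °C. Reaction started with compound at 1 μg/mL. Sampled at 0, 5, 15, 20, 30, 45 and 60 min and quenched in methanol with internal standard. Controls: no NADPH (negative), testosterone (positive). Analysed by LC-MS/MS, triplicate.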

[6] = Toxicity in Drosophila melanogaster assessed as survival rate at 0.25 to 1 mM; details: 1000 µM
Method in brief: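 Drosophila SMART assay using third-instar larvae (72 ± 4 h) from ST and HB crosses. Larvae exposed in hydrated instant mashed-potato medium at 0.25, 0.5 and 1.0 mM final. Vehicle control: water with 1% Tween-80 and 3% ethanol. Survival of treated groups compared statistically with the vehicle control.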

Chlamydia trachomatis [7] = assay: Inhibition of recombinant Chlamydia trachomatis Serovar LGV-L2 C-terminal 6xhis-tagged ClpP1/ClpP2 dimer expressed in Escherichia coli at 0.1 to 1 uM by […] fluorescent peptide assay
Chlamydia trachomatis [8] = assay: (§4) Anti-chlamydial activity against Chlamydia trachomatis Serovar LGV-L2 infected in Hep2 cells assessed as reduction in chlamydial inclusion growth by measuring appearance of small and irregular inclusions at 50 ug/ml treated at 8 hrs post-infection and 24 hrs later re-infecting fresh Hep2 cells monolayer with infected cells and measured at 24 hrs post re-infection by immunofluorescence staining based microscopy analysis; format: functional, organism-based
Method in brief: (§5)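 HEp-2 cells in DMEM with 10% FBS, infected with C. trachomatis L2 at MOI 1. Compounds added 8 hpi in triplicate; DMSO stocks at 50 mg/mL. At 24 hpi lysates collected in sucrose storage medium, frozen at −80 °C, and used to infect fresh HEp-2 monolayers in 10-fold dilutions. After 24 h, stained with goat anti-MOMP and Alexa488 secondary. Inclusions counted in 15 fields at 20x; IFU = mean count per field corrected for dilution.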

HEp-2 = assay: Toxicity in human Hep2 cells infected with Chlamydia trachomatis Serovar LGV-L2 at 100 ug/ml treated at 8 hrs post-infection and 24 hrs later re-infecting fresh Hep2 cells monolayer with infected cells and measured at 24 hrs post re-infection by immunofluorescence staining based microscopy analysis; format: cell-based
Chlamydia trachomatis [9] = assay: as §4, with “50 to 100” for “50”; format: functional, organism-based; method in brief: as §5
Chlamydia trachomatis [10] = assay: as §4, with “12.5” for “50”, “analysis relative to control” for “analysis”; format: functional; details: Serovar LGV-L2, HEp-2; method in brief: as §5
Chlamydia trachomatis [11] = assay: Anti-chlamydial activity against Chlamydia trachomatis Serovar LGV-L2 infected in Hep2 cells assessed as reduction in chlamydial growth by measuring decrease in inclusion forming units at 5.2 to 50 ug/ml treated at 8 hrs post-infection and 24 hrs later re-infecting fresh Hep2 cells monolayer with infected cells and measured at 24 hrs post re-infection by immunofluorescence staining based microscopy analysis; format: functional, organism-based; method in brief: as §5
Chlamydia trachomatis [12] = assay: (§6) Anti-chlamydial activity against Chlamydia trachomatis Serovar LGV-L2 infected in Hep2 cells assessed as reduction in chlamydial inclusion yield at 50 ug/ml treated at 8 hrs post infection and incubated for 16 hrs followed by compound washout and further incubated for 24 hrs by immunofluorescence staining based microscopic assay; format: functional, organism-based
Method in brief: (§7)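 Medium was then removed, wells washed three times with Hanks' balanced salt solution, and compound-free medium added; incubation continued 24 h. Read-out by IFU re-infection and anti-MOMP immunofluorescence, as in the IFU protocol.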

Chlamydia trachomatis [13] = assay: as §6, with “48” for “24”; format: functional, organism-based
Chlamydia trachomatis [14] = assay: as §6, with “Bacteriostatic” for “Anti-chlamydial”, “of” for “in chlamydial”, “size” for “yield”; format: functional, organism-based; method in brief: as §7
Chlamydia trachomatis [15] = assay: as §6, with “Bacteriostatic” for “Anti-chlamydial”, “loss of” for “reduction in chlamydial”, “morphology” for “yield”; format: functional, organism-based; method in brief: as §7
[16] = target: ATP-dependent Clp protease proteolytic subunit (Escherichia coli (strain K12)) (UniProt P0A6G7); assay: as §1, with “recombinant” for “recombinant mouse C-terminal 6xHis-tagged ClpP expressed in”, “coli ClpP” for “coli”; method in brief: as §2
[17] = Cytotoxicity against immortal human HaCaT cells assessed as reduction in cell viability at 50 ug/ml after 24 hrs by CCK-8 assay relative to control; format: cell-based; details: read-out: INH
Method in brief: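 HeLa 229 and HaCaT cells in DMEM with 10% FBS and 1% penicillin/streptomycin, 37 °C, 5% CO2, seeded at 5000 cells/well. Next day treated with 50 μg/mL in triplicate, with matching DMSO controls. After 24 h, CCK-8 added for 2 h; corrected absorbance read at 450 nm.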

Chlamydia trachomatis [18] = assay: as §1, with “Chlamydia trachomatis Serovar LGV-L2” for “mouse”, “6xhis-tagged ClpP1/ClpP2 dimer” for “6xHis-tagged ClpP”, “presence” for “absence”

Chain of ATP-dependent Clp protease proteolytic subunit (Escherichia coli (strain K12)) (P0A6G7 whole entry): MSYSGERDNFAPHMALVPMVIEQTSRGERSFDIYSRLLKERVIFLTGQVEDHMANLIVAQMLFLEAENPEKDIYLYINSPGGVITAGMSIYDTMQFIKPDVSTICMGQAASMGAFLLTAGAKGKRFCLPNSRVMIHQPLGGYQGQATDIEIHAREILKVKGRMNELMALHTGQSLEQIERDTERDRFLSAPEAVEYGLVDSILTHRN

| SMILES | Activity [1] | Activity (Chlamydia trachomatis [2]) | inhibition (Staphylococcus aureus [3]) | inhibition (Staphylococcus aureus [4]) | inhibition (Escherichia coli) | inhibition (Cryptococcus neoformans) | Activity [6] | further results |
| --- | --- | --- | --- | --- | --- | --- | --- | --- |
| CC(C)(C(=O)NCCCc1ccccc1)S(=O)(=O)c1ccc(C(F)(F)F)cc1 | Active | Active | inactive | inactive | inactive | inactive | Non-Toxic | microsomal intrinsic clearance [5]: 113.09 µL/min |
| CC(C)(C(=O)N1CCN(Cc2ccc(Cl)cc2)CC1)S(=O)(=O)c1ccc(C(F)(F)F)cn1 | Not Active | inactive | inactive | inactive | inactive | inactive | Non-Toxic | inhibition (Chlamydia trachomatis [7]): inactive; inhibition (Chlamydia trachomatis [8]): Active; Activity (HEp-2): Non-Toxic; inhibition (Chlamydia trachomatis [9]): Active; inhibition at 12.5 µg/mL (Chlamydia trachomatis [10]): 60%; inhibition (Chlamydia trachomatis [11]): Active; inhibition (Chlamydia trachomatis [12]): inactive; inhibition (Chlamydia trachomatis [13]): inactive; inhibition (Chlamydia trachomatis [14]): Active; inhibition (Chlamydia trachomatis [15]): Active; Activity [16]: Active; cytotoxicity at 24 h, 50 ug/ml [17]: 50%; Activity (Chlamydia trachomatis [18]): inactive |
